The subject of one assay is A549. Put plainly: Cytotoxicity against human A549 cells after 72 hrs by MTS assay. The assay is classed as functional, cell-based. The settings on record: A549, 72 h. The essentials:
(§1)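 Triplicate wells seeded at (2–5) × 10^3 cells each, depending on growth rate, and left overnight to attach. Medium was then replaced with medium containing test compound at serial dilutions from 100 mM DMSO stocks, or 0.1% DMSO. Incubation was 72 h at 37 °C in humidified 5% CO2. MTS was added in the dark, with a 90 min read-out incubation at 37 °C.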
For orientation: Tetrazolium dyes change colour on reduction, which living cells bring about.

The subject of another assay is A-375. Put plainly: Cytotoxicity against human A375 cells after 72 hrs by MTS assay. The settings on record: A-375, 72 h. The assay is classed as functional, cell-based. The essentials: as §1
The subject of a further assay is HaCaT. Put plainly: Cytotoxicity against human HaCaT cells after 72 hrs by MTS assay. The assay is classed as functional, cell-based. The essentials:
as §1

Assay [1] in a line: Cytotoxicity against human EC109 cells after 72 hrs by MTS assay. The settings on record: ECa-109, 72 h. The assay is classed as functional, cell-based. In a few lines:
as §1

For a further assay, the system named is PANC-1. Put plainly: Cytotoxicity against human PANC1 cells after 72 hrs by MTS assay. The assay is classed as functional, cell-based. The settings on record: PANC-1, 72 h. In a few lines: as §1
Assay [2] can be described thus: Cytotoxicity against human MGC cells after 72 hrs by MTS assay. Type of assay: functional, cell-based. The essentials:
as §1

A short description of assay [3]: Cytotoxicity against human CNE1-LMP1 cells after 72 hrs by MTS assay. Type of assay: functional, cell-based. As to conditions: CNE1-LMP1, 72 h. In a few lines: as §1
The test system of a further assay is MCF7. Put plainly: Cytotoxicity against human MCF7 cells after 72 hrs by MTS assay. Type of assay: functional, cell-based. The settings on record: MCF7, 72 h. In a few lines:
as §1

Assay [4] is described as follows: Cytotoxicity against human Hep3B2 cells after 72 hrs by MTS assay. The assay is classed as functional, cell-based, Hep 3B2. As to conditions: Hep3B. The essentials:
as §1

This is an account of results in ChEMBL document CHEMBL1821668, “Isolation and characterization of aphidicolin and chlamydosporol derivatives from Tolypocladium inflatum” (J Nat Prod, 2011).

One may read the IC50 as the concentration at which inhibition is half-maximal. Regarding `CC(=O)O[C@H]1C(=O)[C@@]2(C)[C@H]([C@H](OC(=O)c3ccccc3)[C@]3(O)C[C@H](OC(=O)[C@H](O)[C@@H](NC(=O)c4ccccc4)c4ccccc4)C(C)=C1C3(C)C)[C@]1(OC(C)=O)CO[C@@H]1C[C@@H]2O` [PACLITAXEL], the half-inhibitory concentration (IC50) was found to be 0.03 µM in the assay on A549; 0.0089 µM in the assay on A-375; 0.024 µM in the assay with HaCaT; 0.14 µM in assay [1]; 0.0011 µM in the assay on PANC-1; 0.0064 µM in assay [2]. In addition, the IC50 in [3] is 0.0042 µM; with MCF7, 0.014 µM; in assay [4] it was 1.6e-05 µM.

Turning to `COc1cc(=O)oc2c1[C@H](O[C@@H]1O[C@@H](C)[C@@H](C)c3oc(=O)cc(OC)c31)O[C@@H](C)[C@H]2C` [INFLATIN D], the concentration for half-maximal inhibition (IC50) (in the assay on A549; in the assay on A-375; in the assay with HaCaT; in assay [1]; with PANC-1; in [2]) was above 100 µM throughout. In addition, the half-maximal inhibitory concentration (IC50) (in [3]; in the assay on MCF7; in [4]) was above 100 µM throughout.

On to `COc1cc(=O)oc2c1[C@H](O)O[C@@H](C)[C@H]2C` [INFLATIN C], for which the IC50 (in the assay on A549; with A-375; in the assay with HaCaT; in [1]; in the assay with PANC-1; in assay [2]) was above 100 µM in each case. The IC50 (in assay [3]; in the assay with MCF7; in [4]) was above 100 µM throughout.

With `CC(=O)OC[C@@]1(O)CC[C@]23C[C@H]1C[C@@H]2CC[C@H]1[C@]2(C)CO[C@H](c4ccc(O)cc4)O[C@@H]2CC[C@@]13C` [INFLATIN B], the 50% inhibitory concentration (IC50) in the assay on A549 is 25 µM; in the assay with A-375 it was 25.5 µM; in the assay with HaCaT, 55.1 µM; in assay [1], 70.8 µM; in the assay on PANC-1, 53.2 µM; in assay [2], above 100 µM. Moreover, the IC50 in assay [3] is 15 µM; with MCF7, 75.2 µM; in assay [4], 7.3 µM.

Consider `COc1cc(=O)oc2c1[C@H](O[C@@H]1O[C@@H](C)[C@@H](C)c3oc(=O)cc(OC)c31)O[C@@H](C)[C@@H]2C` [INFLATIN E], for which the IC50 (in the assay on A549; in the assay with A-375; with HaCaT; in assay [1]; in the assay with PANC-1; in [2]) was above 100 µM each time. The half-maximal inhibitory concentration (IC50) (in assay [3]; with MCF7; in [4]) was above 100 µM each time.

On to `COc1cc(=O)oc2c1[C@H](O[C@@H]1O[C@@H](C)[C@H](C)c3oc(=O)cc(OC)c31)O[C@@H](C)[C@@H]2C` [INFLATIN F], for which the concentration for half-maximal inhibition (IC50) (in the assay on A549; with A-375; in the assay on HaCaT; in [1]; in the assay with PANC-1; in [2]) was above 100 µM throughout. The half-inhibitory concentration (IC50) is above 100 µM in assay [3], above 100 µM with MCF7 and 57.5 µM in assay [4].

Take `C[C@@]12CO[C@H](c3ccc(O)cc3)O[C@@H]1CC[C@@]1(C)[C@H]2CC[C@H]2C[C@@H]3C[C@@]21CC[C@]3(O)CO` [INFLATIN A]: the IC50 was found to be 75.3 µM in the assay on A549; 47.3 µM with A-375; 49.1 µM in the assay on HaCaT; 47.1 µM in assay [1]; 19.9 µM in the assay on PANC-1; 54.5 µM in [2]. Further, the IC50 is 39.1 µM in assay [3], 33.5 µM in the assay on MCF7 and 14.8 µM in [4].
